# In publication PMC6061410 (Clinical Drug Investigation, 2018):
# Tested on: healthy young and healthy elderly subjects
# Assay: Safety and tolerability
# Format: in vivo, human
# Conditions: young
# Procedure, shortened: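 Adverse events were recorded by system organ class and preferred term in the treated set. This was 84 healthy young or elderly subjects randomised 3:1 to oral drug or placebo over 14 days, across seven ascending dose groups with a safety review before each escalation. Changes were assessed against the last pre-dose baseline measurement.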
smiles,measurement,setting,value
C[C@@H](Oc1ccc(S(C)(=O)=O)cc1C(=O)N1C[C@@H]2C[C@]2(c2cc(C(F)(F)F)on2)C1)C(F)(F)F [BI 425809],Gastrointestinal disorders,"part 1, 25 mg QD",3 (33.3) n (%)
same,General disorders and administration site conditions,"part 1, 25 mg QD",0 (–) n (%)
same,Headache,"part 1, 25 mg QD",3 (33.3) n (%)
same,Infections and infestations,"part 1, 25 mg QD",2 (22.2) n (%)
same,Insomnia,"part 1, 25 mg QD",0 (–) n (%)
same,Musculoskeletal and connective tissue disorders,"part 1, 25 mg QD",0 (–) n (%)
same,Nasopharyngitis,"part 1, 25 mg QD",2 (22.2) n (%)
same,Nervous system disorder,"part 1, 25 mg QD",3 (33.3) n (%)
same,Ocular discomfort,"part 1, 25 mg QD",0 (–) n (%)
same,Psychiatric disorders,"part 1, 25 mg QD",1 (11.1) n (%)
same,Subjects with AEs leading to study discontinuation,"part 1, 25 mg QD",0 (–) n (%)
same,Subjects with investigator-defined drug-related AEs,"part 1, 25 mg QD",6 (66.7) n (%)
same,Total with AEs,"part 1, 25 mg QD",7 (77.8) n (%)
same,Vision blurred,"part 1, 25 mg QD",2 (22.2) n (%)
same,Dizziness,"part 1, 50 mg QD",1 (11.1) n (%)
same,Eye disorders,"part 1, 50 mg QD",3 (33.3) n (%)
same,Gastrointestinal disorders,"part 1, 50 mg QD",0 (–) n (%)
same,General disorders and administration site conditions,"part 1, 50 mg QD",2 (22.2) n (%)
same,Headache,"part 1, 50 mg QD",3 (33.3) n (%)
same,Infections and infestations,"part 1, 50 mg QD",1 (11.1) n (%)
same,Insomnia,"part 1, 50 mg QD",0 (–) n (%)
same,Musculoskeletal and connective tissue disorders,"part 1, 50 mg QD",1 (11.1) n (%)
same,Nasopharyngitis,"part 1, 50 mg QD",0 (–) n (%)
same,Nervous system disorder,"part 1, 50 mg QD",3 (33.3) n (%)
same,Ocular discomfort,"part 1, 50 mg QD",0 (–) n (%)
same,Psychiatric disorders,"part 1, 50 mg QD",0 (–) n (%)
same,Subjects with AEs leading to study discontinuation,"part 1, 50 mg QD",0 (–) n (%)
same,Subjects with investigator-defined drug-related AEs,"part 1, 50 mg QD",6 (66.7) n (%)
same,Total with AEs,"part 1, 50 mg QD",6 (66.7) n (%)
same,Vision blurred,"part 1, 50 mg QD",1 (11.1) n (%)
same,Dizziness,"part 1, 75 mg BID",2 (22.2) n (%)
same,Eye disorders,"part 1, 75 mg BID",2 (22.2) n (%)
same,Gastrointestinal disorders,"part 1, 75 mg BID",0 (–) n (%)
same,General disorders and administration site conditions,"part 1, 75 mg BID",1 (11.1) n (%)
same,Headache,"part 1, 75 mg BID",0 (–) n (%)
same,Infections and infestations,"part 1, 75 mg BID",0 (–) n (%)
same,Insomnia,"part 1, 75 mg BID",3 (33.3) n (%)
same,Musculoskeletal and connective tissue disorders,"part 1, 75 mg BID",0 (–) n (%)
same,Nasopharyngitis,"part 1, 75 mg BID",0 (–) n (%)
same,Nervous system disorder,"part 1, 75 mg BID",2 (22.2) n (%)
same,Ocular discomfort,"part 1, 75 mg BID",2 (22.2) n (%)
same,Psychiatric disorders,"part 1, 75 mg BID",3 (33.3) n (%)
same,Subjects with AEs leading to study discontinuation,"part 1, 75 mg BID",0 (–) n (%)
same,Subjects with investigator-defined drug-related AEs,"part 1, 75 mg BID",6 (66.7) n (%)
same,Total with AEs,"part 1, 75 mg BID",6 (66.7) n (%)
same,Vision blurred,"part 1, 75 mg BID",0 (–) n (%)
same,Dizziness,"part 1, 75 mg QD",3 (33.3) n (%)
same,Eye disorders,"part 1, 75 mg QD",0 (–) n (%)
same,Fatigue,"part 1, 75 mg QD",1 (11.1) n (%)
same,Gastrointestinal disorders,"part 1, 75 mg QD",2 (22.2) n (%)
same,General disorders and administration site conditions,"part 1, 75 mg QD",1 (11.1) n (%)
same,Headache,"part 1, 75 mg QD",4 (44.4) n (%)
same,Infections and infestations,"part 1, 75 mg QD",1 (11.1) n (%)
same,Insomnia,"part 1, 75 mg QD",0 (–) n (%)
same,Musculoskeletal and connective tissue disorders,"part 1, 75 mg QD",1 (11.1) n (%)
same,Nasopharyngitis,"part 1, 75 mg QD",1 (11.1) n (%)
same,Nervous system disorder,"part 1, 75 mg QD",5 (55.6) n (%)
same,Ocular discomfort,"part 1, 75 mg QD",0 (–) n (%)
same,Psychiatric disorders,"part 1, 75 mg QD",0 (–) n (%)
same,Subjects with AEs leading to study discontinuation,"part 1, 75 mg QD",0 (–) n (%)
same,Subjects with investigator-defined drug-related AEs,"part 1, 75 mg QD",5 (55.6) n (%)
same,Total with AEs,"part 1, 75 mg QD",6 (66.7) n (%)
same,Vision blurred,"part 1, 75 mg QD",0 (–) n (%)
same,Dizziness,"part 1, Total BI n = 45",7 (15.6) n (%)
same,Eye disorders,"part 1, Total BI n = 45",7 (15.6) n (%)
same,Fatigue,"part 1, Total BI n = 45",1 (2.2) n (%)
same,Gastrointestinal disorders,"part 1, Total BI n = 45",5 (11.1) n (%)
same,General disorders and administration site conditions,"part 1, Total BI n = 45",4 (8.9) n (%)
same,Headache,"part 1, Total BI n = 45",13 (28.9) n (%)
same,Infections and infestations,"part 1, Total BI n = 45",5 (11.1) n (%)
same,Insomnia,"part 1, Total BI n = 45",3 (6.7) n (%)
same,Musculoskeletal and connective tissue disorders,"part 1, Total BI n = 45",3 (6.7) n (%)
same,Nasopharyngitis,"part 1, Total BI n = 45",3 (6.7) n (%)
same,Nervous system disorder,"part 1, Total BI n = 45",17 (37.8) n (%)
same,Ocular discomfort,"part 1, Total BI n = 45",2 (4.4) n (%)
same,Psychiatric disorders,"part 1, Total BI n = 45",4 (8.9) n (%)
same,Subjects with AEs leading to study discontinuation,"part 1, Total BI n = 45",0 (–) n (%)
same,Subjects with investigator-defined drug-related AEs,"part 1, Total BI n = 45",27 (60.0) n (%)
same,Total with AEs,"part 1, Total BI n = 45",30 (66.7) n (%)
same,Vision blurred,"part 1, Total BI n = 45",3 (6.7) n (%)
same,Eye disorders,"parts 1 and 2, BI n = 57",7 (12.3) n (%)
same,Gastrointestinal disorders,"parts 1 and 2, BI n = 57",5 (8.8) n (%)
same,General disorders and administration site conditions,"parts 1 and 2, BI n = 57",4 (7.0) n (%)
same,Infections and infestations,"parts 1 and 2, BI n = 57",6 (10.5) n (%)
same,Musculoskeletal and connective tissue disorders,"parts 1 and 2, BI n = 57",3 (5.3) n (%)
same,Nervous system disorder,"parts 1 and 2, BI n = 57",18 (31.6) n (%)
same,Psychiatric disorders,"parts 1 and 2, BI n = 57",4 (7.0) n (%)
same,Subjects with AEs leading to study discontinuation,"parts 1 and 2, BI n = 57",0 (–) n (%)
same,Subjects with investigator-defined drug-related AEs,"parts 1 and 2, BI n = 57",27 (47.4) n (%)
same,Total with AEs,"parts 1 and 2, BI n = 57",32 (56.1) n (%)
